# According to paper PMC3277802 (Journal of Controlled Release, 2011):
# Columns and labels:
# human liver cathepsin B [1] = molecular target: T1, human liver cathepsin B (Homo sapiens, UniProt P07858); assay: Cathepsin B-mediated polymer degradation; type: in vitro ADME; conditions: for Cathepsin B degradation of polymer (in words): 44 μg/mL polymer, 1.28 μg/mL cathepsin B, acetate pH 5, 37 °C, SEC; for Degradation Type: Table 1 summary of peptidase susceptibility of copolymer
# Procedure, shortened: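 HPMA-oligolysine copolymers were made by RAFT polymerization. Cathepsin B was pre-activated with DTT/EDTA at 37 °C for 15 min, then used in pH 5 acetate/EDTA buffer at 1.28 μg/mL final. Polymer was 44 μg/mL final, at 37 °C. Aliquots taken over time were stopped with E-64. Relative differential refractive index profiles from SEC were compared, with supporting MALDI-TOF MS.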
# NIH/3T3 cells = assay: Cytotoxicity by MTS assay, NIH/3T3; type: cell-based; conditions: free polymer, 4 hrs exposure, MTS at 48 hrs; four-parameter fit
# Procedure, shortened: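 Polymers at a range of concentrations were made up in ddH2O and diluted 10-fold into reduced-serum MEM. NIH/3T3 cells were rinsed once with PBS and exposed for 4 hrs. At 48 hrs MTS reagent was added, followed by 3 hrs of incubation and absorbance reading at 490 nm. IC50 was expressed in amine equivalents and obtained by a four-parameter variable-slope nonlinear fit.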
# human liver cathepsin B [2] = molecular target: T1, human liver cathepsin B; assay: Polyplex destabilization by DLS under cathepsin B treatment; type: in vitro ADME; conditions: 4 N:P, 5.33 μg/mL DNA, pH 5, 37 °C
# Procedure, shortened: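 Polyplexes were formed at 4 N:P: pCMV-Luc2 plasmid (0.1 mg/mL in ddH2O) was mixed with an equal volume of polymer for 10 min at room temperature. These were added to pre-activated cathepsin B (1.28 μg/mL final, pH 5 acetate) at 5.33 μg/mL DNA final. The sample sat in a capped cuvette pre-equilibrated at 37 °C. DLS particle size was read every 15 min for 8 hrs.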
# human liver cathepsin B [3] = molecular target: T1, human liver cathepsin B; type: in vitro ADME; conditions: 4 N:P, 5.33 μg/mL DNA, cathepsin B pH 5, 37 °C; normalized to plasmid-only
# Procedure, shortened: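 Plasmid was pre-labelled with YOYO-1 (dye:base pair 1:50, 1 hr, room temperature) and complexed with polymer at 4 N:P. Polyplexes were incubated with pre-activated cathepsin B (pH 5 acetate, 37 °C) at 5.33 μg/mL DNA final. Timed aliquots were stopped with E-64 and diluted in ddH2O. Fluorescence was read at ex 491/em 509 nm and normalized to uncomplexed plasmid signal.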
Substance,Cathepsin B degradation of polymer (in words) (human liver cathepsin B [1]),Degradation Type (human liver cathepsin B [1]),"IC50 (μg/mL), NIH/3T3 (NIH/3T3 cells)",Polyplex particle size over 8 hrs cathepsin B treatment (human liver cathepsin B [2]; DLS every 15 min),YOYO-1 fluorescence relative to free plasmid by 8 hrs of cathepsin B exposure (human liver cathepsin B [3]),Polyplex particle size at start of cathepsin B treatment (human liver cathepsin B [2]; DLS),Polyplex particle size after 4 hrs cathepsin B treatment (plateau) (human liver cathepsin B [2]; DLS every 15 min)
HPMA-co-MaAhx(D)FKFLAhx(D)K10 [pH(D)Cath(D)K10],no degradation,None,30.3 µg/mL,~ 150 nm,,,
HPMA-co-MaAhxFKFLAhx(D)K10 [pHCath(D)K10],,,28.7 µg/mL,~ 600 nm,,,
HPMA-co-MaAhxFKFLAhxK10 [pHCathK10],,Endo/exopeptidase,29.7 µg/mL,,70%,~ 150 nm,about 500 nm
HPMA-co-MaAhxK10 [reference compound],observed MW shift over 4hrs is comparable to 10 min with pHCathK10,,,,,,
